Test results: ChEMBL document CHEMBL2040768, “Synthesis, antimicrobial and cytotoxic activities of sulfone linked bis heterocycles” (Eur J Med Chem, 2012)
Calls of active or inactive are those of the source. No cut-off for these calls is given here.

Key:
A549 = test: Cytotoxicity against human A549 cells up to 0.2 mM after 72 hrs by MTT assay
Klebsiella pneumoniae [1] = test: Antibacterial activity against Klebsiella pneumoniae at 50 ug/ml after 24 hrs by agar well diffusion method; type: functional; settings: for zone of inhibition at 50 µg/mL: read-out: DIZ
Outline: (§1)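 Agar well diffusion. Nutrient plates swabbed with 24 h broth culture of the bacterium; 6 mm wells bored and loaded with DMSO solutions of compound (wells at 50 and 100 per well). Chloramphenicol positive control, DMSO negative control. Plates held 37 °C, 24 h; inhibition zone diameter (mm) measured, mean of duplicates.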

Staphylococcus aureus [2] = test: Antibacterial activity against Staphylococcus aureus at 100 ug/ml after 24 hrs by agar well diffusion method; type: functional; settings: for zone of inhibition at 100 µg/mL: read-out: DIZ
Outline: as §1

Bacillus subtilis [3] = test: Antibacterial activity against Bacillus subtilis at 50 ug/ml after 24 hrs by agar well diffusion method; type: functional; settings: for zone of inhibition at 50 µg/mL: read-out: DIZ
Outline: as §1

Pseudomonas aeruginosa [4] = test: Antibacterial activity against Pseudomonas aeruginosa at 50 ug/ml after 24 hrs by agar well diffusion method; type: functional; settings: for zone of inhibition at 50 µg/mL: read-out: DIZ
Outline: as §1

Staphylococcus aureus [5] = test: Antibacterial activity against Staphylococcus aureus at 50 ug/ml after 24 hrs by agar well diffusion method; type: functional; settings: for zone of inhibition at 50 µg/mL: read-out: DIZ
Outline: as §1

Aspergillus niger [6] = test: Antifungal activity against Aspergillus niger at 50 ug/ml after 48 hrs by agar well diffusion method; type: functional; settings: for zone of inhibition at 50 µg/mL: read-out: DIZ
Outline: (§2)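 Fungal agar well diffusion. Plates swabbed with fungal culture, 6 mm wells filled with DMSO solutions of compound (50 and 100 per well). Ketoconazole positive and DMSO negative controls. Plates incubated 28 °C for 48 h; zone of inhibition diameter (mm) read, average of duplicates.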

Penicillium chrysogenum [7] = test: Antifungal activity against Penicillium chrysogenum at 100 ug/ml after 48 hrs by agar well diffusion method; type: functional; settings: for zone of inhibition at 100 µg/mL: read-out: DIZ
Outline: as §2

Penicillium chrysogenum [8] = test: Antifungal activity against Penicillium chrysogenum at 50 ug/ml after 48 hrs by agar well diffusion method; type: functional; settings: for zone of inhibition at 50 µg/mL: read-out: DIZ
Outline: as §2

Bacillus subtilis [9] = test: Antibacterial activity against Bacillus subtilis at 100 ug/ml after 24 hrs by agar well diffusion method; type: functional; settings: for zone of inhibition at 100 µg/mL: read-out: DIZ
Outline: as §1

Pseudomonas aeruginosa [10] = test: Antibacterial activity against Pseudomonas aeruginosa at 100 ug/ml after 24 hrs by agar well diffusion method; type: functional; settings: for zone of inhibition at 100 µg/mL: read-out: DIZ
Outline: as §1

Aspergillus niger [11] = test: Antifungal activity against Aspergillus niger at 100 ug/ml after 48 hrs by agar well diffusion method; type: functional; settings: for zone of inhibition at 100 µg/mL: read-out: DIZ
Outline: as §2

Klebsiella pneumoniae [12] = test: Antibacterial activity against Klebsiella pneumoniae at 100 ug/ml after 24 hrs by agar well diffusion method; type: functional; settings: for zone of inhibition at 100 µg/mL: read-out: DIZ
Outline: as §1

Compound	Activity (A549)	zone of inhibition at 50 µg/mL (Klebsiella pneumoniae [1])	zone of inhibition at 100 µg/mL (Staphylococcus aureus [2])	zone of inhibition at 50 µg/mL (Bacillus subtilis [3])	zone of inhibition at 50 µg/mL (Pseudomonas aeruginosa [4])	zone of inhibition at 50 µg/mL (Staphylococcus aureus [5])	zone of inhibition at 50 µg/mL (Aspergillus niger [6])	zone of inhibition at 100 µg/mL (Penicillium chrysogenum [7])	zone of inhibition at 50 µg/mL (Penicillium chrysogenum [8])	zone of inhibition at 100 µg/mL (Bacillus subtilis [9])	zone of inhibition at 100 µg/mL (Pseudomonas aeruginosa [10])	zone of inhibition at 100 µg/mL (Aspergillus niger [11])	zone of inhibition at 100 µg/mL (Klebsiella pneumoniae [12])	other results
Cc1ccc(NS(=O)(=O)Cc2nnc(CS(=O)(=O)C3CNN=C3S(=O)(=O)c3ccc(C)cc3)s2)cc1 (centres undefined)	inactive	16 mm	13 mm	14 mm	11 mm	11 mm	11 mm	16 mm	13 mm	16 mm	13 mm	14 mm	18 mm	–
O=S(=O)(Cc1nnc(CS(=O)(=O)c2c[nH]cc2S(=O)(=O)c2ccc(Cl)cc2)o1)Nc1ccc(Cl)cc1	inactive	23 mm	20 mm	17 mm	18 mm	18 mm	21 mm	26 mm	22 mm	21 mm	20 mm	24 mm	25 mm	–
Cc1ccc(NS(=O)(=O)Cc2nnc(CS(=O)(=O)c3c[nH]cc3S(=O)(=O)c3ccc(C)cc3)o2)cc1	inactive	–	–	–	–	–	–	–	–	–	–	–	–	diameter of the inhibition zone (DIZ) (Klebsiella pneumoniae [1]): inactive; diameter of the inhibition zone (DIZ) (Staphylococcus aureus [2]): inactive; diameter of the inhibition zone (DIZ) (Bacillus subtilis [3]): inactive; diameter of the inhibition zone (DIZ) (Pseudomonas aeruginosa [4]): inactive; diameter of the inhibition zone (DIZ) (Staphylococcus aureus [5]): inactive; diameter of the inhibition zone (DIZ) (Aspergillus niger [6]): inactive; diameter of the inhibition zone (DIZ) (Penicillium chrysogenum [7]): inactive; diameter of the inhibition zone (DIZ) (Penicillium chrysogenum [8]): inactive; diameter of the inhibition zone (DIZ) (Bacillus subtilis [9]): inactive; diameter of the inhibition zone (DIZ) (Pseudomonas aeruginosa [10]): inactive; diameter of the inhibition zone (DIZ) (Aspergillus niger [11]): inactive; diameter of the inhibition zone (DIZ) (Klebsiella pneumoniae [12]): inactive
Cc1ccc(NS(=O)(=O)Cc2nnc(CS(=O)(=O)c3c[nH]nc3S(=O)(=O)c3ccc(C)cc3)o2)cc1	inactive	–	–	–	–	–	–	–	–	–	–	–	–	diameter of the inhibition zone (DIZ) (Klebsiella pneumoniae [1]): inactive; diameter of the inhibition zone (DIZ) (Staphylococcus aureus [2]): inactive; diameter of the inhibition zone (DIZ) (Bacillus subtilis [3]): inactive; diameter of the inhibition zone (DIZ) (Pseudomonas aeruginosa [4]): inactive; diameter of the inhibition zone (DIZ) (Staphylococcus aureus [5]): inactive; diameter of the inhibition zone (DIZ) (Aspergillus niger [6]): inactive; diameter of the inhibition zone (DIZ) (Penicillium chrysogenum [7]): inactive; diameter of the inhibition zone (DIZ) (Penicillium chrysogenum [8]): inactive; diameter of the inhibition zone (DIZ) (Bacillus subtilis [9]): inactive; diameter of the inhibition zone (DIZ) (Pseudomonas aeruginosa [10]): inactive; diameter of the inhibition zone (DIZ) (Aspergillus niger [11]): inactive; diameter of the inhibition zone (DIZ) (Klebsiella pneumoniae [12]): inactive
Nn1c(CS(=O)(=O)Nc2ccccc2)nnc1CS(=O)(=O)c1c[nH]cc1S(=O)(=O)c1ccccc1	inactive	22 mm	19 mm	20 mm	15 mm	17 mm	18 mm	22 mm	19 mm	22 mm	16 mm	20 mm	24 mm	–
Cc1ccc(NS(=O)(=O)Cc2nnc(CS(=O)(=O)c3c[nH]cc3S(=O)(=O)c3ccc(C)cc3)s2)cc1	inactive	19 mm	16 mm	17 mm	13 mm	14 mm	14 mm	19 mm	16 mm	19 mm	14 mm	17 mm	21 mm	–
Cc1ccc(NS(=O)(=O)Cc2nnc(CS(=O)(=O)c3c[nH]nc3S(=O)(=O)c3ccc(C)cc3)n2N)cc1	inactive	20 mm	17 mm	18 mm	12 mm	16 mm	16 mm	18 mm	14 mm	20 mm	14 mm	19 mm	22 mm	–
Nn1c(CS(=O)(=O)Nc2ccc(Cl)cc2)nnc1CS(=O)(=O)C1CNN=C1S(=O)(=O)c1ccc(Cl)cc1 (centres undefined)	inactive	28 mm	27 mm	24 mm	21 mm	25 mm	28 mm	32 mm	29 mm	27 mm	24 mm	30 mm	30 mm	–
